From PMC11462461 (Heliyon, 2024)

Key:
[1] = test system: HeLa cells; experiment: MTT assay, HeLa; type: cell-based; settings: Homo sapiens, 48 h
Method in brief: (§1)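 Cells were STR-authenticated and mycoplasma-tested (HEK was a gift; the others were from a national cell repository). They were cultured with 10 % FBS at 37 °C, with or without 5 % CO2, then plated in 96-well plates and allowed to attach overnight. Test compound was added at increasing concentrations for 48 h. Solubilized MTT formazan absorbance was read at 570 nm. At least three independent experiments were run.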

[2] = test system: HCT116 cells; experiment: Acridine orange/PI dual staining; type: cell-based, Human; settings: HCT116, 48 h
[3] = test system: MDA-MB-231 cells; experiment: MTT assay, MDA-MB-231; type: cell-based; settings: Homo sapiens, MDA-MB-231, 48 h
Method in brief: as §1

[4] = test system: HCT116 cells; experiment: Hoechst/PI double staining; type: cell-based, Human; settings: HCT116, 48 h
[5] = test system: HCT116 cells; experiment: MTT assay, HCT116; type: cell-based; settings: Homo sapiens, HCT-116, 48 h
Method in brief: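 STR-authenticated, mycoplasma-tested HCT116 cells were grown in 10 % FBS medium at 37 °C. They were seeded in 96-well plates, left to attach overnight, and exposed to increasing concentrations of test compound for 48 h. DMSO-treated cells were the control. MTT formazan was solubilized and read at 570 nm. Experiments were repeated thrice, with SEM error bars.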

[6] = test system: HCT116 cells; experiment: Foci formation assay; type: cell-based, Human; settings: HCT116, 12 days, crystal violet
[7] = test system: HEK cells; experiment: MTT assay, normal kidney cells HEK; type: cell-based, Human; settings: for IC50: Homo sapiens, HEK293, 48 h
Method in brief: as §1

SMILES | IC50 [1] | propidium iodide uptake (live/dead cells) [2] | IC50 [3] | propidium iodide uptake and nuclear membrane deformation [4] | IC50 [5] | colony formation [6] | toxicity towards normal cell lines ([7]; HeK) | IC50 [7]
COc1ccc(-c2cc(C(=O)Nc3ccccc3)c3cc(-c4ccccc4)ccc3n2)cc1 [Compound 7a, 2-(4-methoxyphenyl)-N,6-diphenylquinoline-4-carboxamide] | 41.3 ± 0.06 µM | propidium iodide uptake in concentration dependent manner | 39.2 ± 0.13 µM | uptake of propidium iodide in concentration dependent manner with nuclear membrane deformation in dead cells | 35.6 ± 0.06 µM | inhibit colony formation of colon cancer cells in a concentration dependent manner | less toxicity towards normal cell lines | > 50 µM
COc1ccc(-c2cc(C(=O)Nc3ccccc3)c3cc(-c4cc(F)ccc4OC)ccc3n2)cc1 [Compound 7b, 6-(5-Fluoro-2-methoxyphenyl)-2-(4-methoxyphenyl)-N-phenylquinoline-4-carboxamide] | 41.6 ± 0.58 µM |  | > 50 µM |  | 43.3 ± 0.53 µM |  |  | > 50 µM
COc1ccc(-c2cc(C(=O)Nc3ccccc3)c3cc(-c4cc(Cl)ccc4F)ccc3n2)cc1 [Compound 7c, 6-(5-Chloro-2-fluorophenyl)-2-(4-methoxyphenyl)-N-phenylquinoline-4-carboxamide] | 42.4 ± 0.37 µM |  | > 50 µM |  | 41.8 ± 0.16 µM |  |  | > 50 µM
COc1ccc(-c2cc(C(=O)Nc3ccccc3)c3cc(-c4ccc(Cl)cc4)ccc3n2)cc1 [Compound 7d, 6-(4-chlorophenyl)-2-(4-methoxyphenyl)-N-phenylquinoline-4-carboxamide] | 38.3 ± 0.25 µM |  | > 50 µM |  | 39.8 ± 0.11 µM |  |  | > 50 µM
COc1ccc(-c2cc(C(=O)Nc3ccccc3)c3cc(-c4cccs4)ccc3n2)cc1 [Compound 7e, 2-(4-methoxyphenyl)-N-phenyl-6-(thiophen-2-yl)quinoline-4-carboxamide] | > 50 µM |  | > 50 µM |  | > 50 µM |  |  | > 50 µM
COc1ccc(-c2cc(C(=O)Nc3ccccc3)c3cc(-c4cc(C)ccc4F)ccc3n2)cc1 [Compound 7f, 6-(2-Fluoro-5-methylphenyl)-2-(4-methoxyphenyl)-N-phenylquinoline-4-carboxamide] | > 50 µM |  | > 50 µM |  | > 50 µM |  |  | > 50 µM
COc1ccc(-c2cc(C(=O)Nc3ccccc3)c3cc(-c4cnc(Cl)c(C)c4)ccc3n2)cc1 [Compound 7g, 6-(6-Chloro-5-methylpyridin-3-yl)-2-(4-methoxyphenyl)-N-phenylquinoline-4-carboxamide] | > 50 µM |  | > 50 µM |  | > 50 µM |  |  | > 50 µM
O=C(Nc1ccccc1)c1cc(-c2ccccc2)nc2ccc(-c3ccccc3)cc12 [Compound 7h, N,2,6-triphenylquinoline-4-carboxamide] | 43.3 ± 0.31 µM |  | 46.3 ± 0.18 µM |  | 41.6 ± 0.11 µM |  |  | > 50 µM
COc1ccc(F)cc1-c1ccc2nc(-c3ccccc3)cc(C(=O)Nc3ccccc3)c2c1 [Compound 7i, 6-(5-Fluoro-2-methoxyphenyl)-N,2-diphenylquinoline-4-carboxamide] | > 50 µM |  | > 50 µM |  | 44.2 ± 0.08 µM |  |  | > 50 µM
COc1ccc(F)cc1-c1ccc2nc(-c3ccc(F)cc3)cc(C(=O)Nc3ccccc3)c2c1 [Compound 7j, 6-(5-Fluoro-2-methoxyphenyl)-2-(4-fluorophenyl)-N-phenylquinoline-4-carboxamide] | > 50 µM |  | > 50 µM |  | 42.5 ± 0.23 µM |  |  | > 50 µM
COc1cccc2c1C(=O)c1c(O)c3c(c(O)c1C2=O)C[C@@](O)(C(=O)CO)C[C@@H]3O[C@H]1C[C@H](N)[C@H](O)[C@H](C)O1 [Doxorubicin, reference compound] | 5.04 ± 0.41 µM |  | 5.32 ± 0.11 µM |  | 1.26 ± 0.09 µM |  |  | 8.23 ± 0.73 µM
